One block for each compound: values may come before it.
Key:
[1] = molecular target: T1, Glutamate NMDA receptor (Rattus norvegicus) (UniProt P35439+Q00959+Q00960+Q00961+Q62645+Q8VHN2+Q9R1M7); assay: The compound was tested for its affinity against N-methyl-D-aspartate glutamate receptor in rats using [3H]CPP as uM; conditions: concentration not given here
How it was run: (§1)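 Rat brain crude synaptic membranes, Triton X-100 treated, frozen at -70 °C, thawed, washed once, resuspended in Tris HCl buffer at 0.3–0.5 mg protein/mL (Lowry). NMDA receptor affinity measured by displacement of [3H]CPP binding.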

Mus musculus [2] = species on record: Mus musculus; assay: (§2) Effective dose against NMDA-induced lethality in male Swiss-albino mice; format: ADME, organism-based; conditions: in vivo
Glutamate NMDA receptor [3] = assay: Inhibition of [3H]CPP binding to rat N-methyl-D-aspartate glutamate receptor; format: protein-complex assay
How it was run: (§3)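 Rat brain crude synaptic membranes treated with 0.04% Triton X-100 and stored frozen at -70 °C. Before use they were thawed, washed once in Tris HCl buffer and resuspended at 0.3–0.5 mg protein/mL (Lowry). NMDA receptor affinity was measured as displacement of [3H]CPP binding to these membranes.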

Glutamate NMDA receptor [4] = assay: The compound was tested for its affinity against N-methyl-D-aspartate glutamate receptor in rats using [3H]CPP as radioligand; how it was run: as §3
[5] = molecular target: T2, Glutamate receptor ionotropic, AMPA (Rattus norvegicus, UniProt P19490+P19491+P19492+P19493); assay: The compound was tested for its affinity against AMPA receptor in rats
[6] = molecular target: Glutamate receptor ionotropic, kainate; assay: Compound was tested or its affinity against ionotropic glutamate receptor ionotropic kainate in rats
[7] = molecular target: T1, Glutamate NMDA receptor (Rattus norvegicus); assay: The compound was tested for the inhibition of N-methyl-D-aspartate glutamate receptor in rats using [3H]-CPP as uM; conditions: concentration not given here; how it was run: as §1
Rattus norvegicus = species on record: Rattus norvegicus; assay: Ability to displace [3H]TCP from rat brain; format: functional
[8] = molecular target: T2, Glutamate receptor ionotropic, AMPA; assay: Compound was tested or its affinity against AMPA receptor in rats
[9] = molecular target: T1, Glutamate NMDA receptor (Rattus norvegicus); assay: The compound was tested for the inhibition of N-methyl-D-aspartate glutamate receptor in rats using [3H]CPP as uM; conditions: concentration not given here; how it was run: as §1
Mus musculus [10] = species on record: Mus musculus; assay: as §2; format: functional
Glutamate NMDA receptor [11] = assay: Compound tested for affinity towards N-methyl-D-aspartate glutamate receptor by measuring their ability to displace [3H]TCP from rat brain
Mus musculus [12] = species on record: Mus musculus; assay: Effective dose against NMDA-induced lethality in male Swiss-albino mice was determined at a concentration of 50 uM; format: organism-based; conditions: in vivo

SMILES: Nc1c(NCCCCP(=O)(O)O)c(=O)c1=O
inhibition [1]: 68%
ED50 (Mus musculus [2]): > 30 mg/kg

SMILES: NS(=O)(=O)c1cccc2c1c([N+](=O)[O-])cc1nc(O)c(O)nc12 [NBQX]
IC50 (Glutamate NMDA receptor [3]): > 10 µM

SMILES: N[C@@H](Cn1oc(=O)[nH]c1=O)C(=O)O [QUISQUALATE]
IC50 (Glutamate NMDA receptor [3]): > 100 µM

SMILES: Nc1c(NCCP(=O)(O)O)c(=O)c1=O
IC50 (Glutamate NMDA receptor [4]): 0.47 µM
ED50 (Mus musculus [2]): 29 mg/kg

SMILES: Nc1c(NCCCP(=O)(O)O)c(=O)c1=O
IC50 (Glutamate NMDA receptor [4]): 2.6 µM
ED50 (Mus musculus [2]): > 100 mg/kg

SMILES: NC(CCCCCP(=O)(O)O)C(=O)O (stereo not drawn) [AP-7]
ED50 (Mus musculus [10]): 38 mg/kg
IC50 (Glutamate NMDA receptor [3]): 0.39 µM

SMILES: O=C(O)C1CN(CCCP(=O)(O)O)CCN1 (stereo not drawn)
IC50 (Glutamate NMDA receptor [11]): 45 µM

SMILES: Nc1c(NCP(=O)(O)O)c(=O)c1=O
IC50 (Glutamate NMDA receptor [4]): > 10 µM
ED50 (Mus musculus [2]): > 100 mg/kg

SMILES: CN(CCP(=O)(O)O)c1c(N)c(=O)c1=O
Inhibition (Mus musculus [12]): 50%
IC50 (Glutamate NMDA receptor [4]): 1 µM

Next, values leading:

IC50 (Glutamate NMDA receptor [3]): 20 µM
SMILES: C/N=c1\c(O)c(O)\c1=N/CCC(=O)O

IC50 [5]: > 100 µM
IC50 [6]: > 100 µM
IC50 (Glutamate NMDA receptor [3]): 5.2 µM
SMILES: Nc1c(NCCn2oc(=O)[nH]c2=O)c(=O)c1=O

inhibition [7]: 50%
IC50 [5]: > 100 µM
IC50 [6]: > 100 µM
SMILES: Nc1c(N(CC(=O)O)Cc2ccccc2)c(=O)c1=O

IC50 (Rattus norvegicus): 941 µM
SMILES: Nc1c(NCCC(=O)O)c(=O)c1=O

IC50 [6]: > 100 µM
IC50 [8]: > 100 µM
IC50 (Glutamate NMDA receptor [3]): 10 µM
SMILES: C=CCN(CC(=O)O)c1c(N)c(=O)c1=O

IC50 [5]: > 100 µM
IC50 [6]: > 100 µM
inhibition [9]: 46%
SMILES: C=C(C)CN(CC(=O)O)c1c(N)c(=O)c1=O

IC50 [5]: > 100 µM
IC50 [6]: > 100 µM
SMILES: Nc1c(NCC(=O)O)c(=O)c1=O

IC50 (Glutamate NMDA receptor [3]): 190 µM
SMILES: CCOC(=O)C/N=c1\c(O)c(O)c1=N

IC50 (Glutamate NMDA receptor [3]): > 100 µM
SMILES: O=C(O)CCNc1c(O)c(=O)/c1=N\Cc1ccccc1

Source: ChEMBL document CHEMBL1125553, “Bioisosteric replacement of the alpha-amino carboxylic acid functionality in 2-amino-5-phosphonopentanoic acid yields unique 3,4-diamino-3-cyclobutene-1,2-dione containing NMDA antagonists” (J Med Chem, 1992)
